Tested on: MS2 coat protein
Assay: apparent Kd, MS2 coat protein; higher = weaker binding; RNA-MaP array; FMN 200 µM where present
Summary of the method: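 In 100 mM Tris-HCl pH 7.5, 80 mM KCl, 4 mM MgCl2, BSA, DTT, yeast tRNA and Tween-20, SNAP-549-labelled MS2 coat protein was titrated from 0.7 or 1.5 nM, doubling to 3 µM, over designs transcribed by stalled E. coli RNA polymerase on Illumina sequencing-chip clusters. This was done first without ligand, then with ligand held constant. After green signal was normalised to red-channel RNA signal and control-cluster median Fmax, the apparent Kd was taken as the median of filtered per-cluster binding-curve fits.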

[1] = designed as: OFF switch for flavin mononucleotide, no ligand
[2] = ligand present: flavin mononucleotide, designed as: OFF switch for flavin mononucleotide
[3] = designed as: ON switch for flavin mononucleotide, no ligand
[4] = ligand present: flavin mononucleotide, designed as: ON switch for flavin mononucleotide

Sequence | apparent Kd [1] | apparent Kd [2] | apparent Kd [3] | apparent Kd [4]
AUCAACCAGGCAGGAUAUCAAUGUGGCCUCAUCGUACACCCUCGCAACAUGAGGAUCACCCAUGUUGAGAAGGGCCAAUUAAGA | 10.1 nM | 6.02 nM |  | 
CCGUUACAUGAGGAUCACCCAUGUGAGGAUAUCGAUGUAACUAGCAGCGUGCGGGACUCGAGAAGGCACUUGGC | 104 nM | 75.2 nM |  | 
AACGACUGAGGAUAUACAUGAGGAUCACCCAUGUAUUGAAAUACGUGCUUGGUCAACUGUAGAAGGCAGAAUAA | 15.7 nM | 40.6 nM |  | 
UUAAUGUGAGGAUAUCAAGAGAGAAAGAGUAAUGGUAAAUAUGAGAAGGCACAUGAGGAUCACCCAUGUUCUUC | 15.9 nM | 15.5 nM |  | 
CGCAAGUCAGGAUAUUCGACUGGUCCAUCUGUGGAUUUGUAGGAGAAGGGACAUGAGGAUCACCCAUGUUUGUU | 30.6 nM | 23.9 nM |  | 
CUAGUUGUCGCAGGAUAUGCCCGCUGGUUGGAGGCAGAAGGGUGACACCAAAUAUUAUACAUGAGGAUCACCCAUGUCGCCAAC |  |  | 17.9 nM | 19.3 nM
AUAUGAUAGAUAGGAUAUACAUUGGAUUUAAAAGUAGAAGGAUCAAGUGGGAAAUGAACAUGAGGAUCACCCAUGUAAUAGGAU |  |  | 107 nM | 78.2 nM
CAAUUUAUAUCAGGAUAUACAAUACAAUGAUUAGUAGAAGGGAUUAAUACAUGAGGAUCACCCAUGUCAUGUGUCAUAAUAACC | 24.2 nM | 19.1 nM |  | 
UAAGUUGAGGAGAAGGGAGCACAUGAGGAUCACCCAUGUGGUUCUUUGUGCUCAGGAUAUCCAUGGAGCGCCGACGCGUUCCCG | 89.2 nM | 15.6 nM |  | 
CGCGCGGUGUAGAAGGGUGACAUGAGGAUCACCCAUGUGCGGAGGCGCCCAUUGACGCCUCCGCCACAGGAUAUACACCACGCC |  |  | 46.8 nM | 66.9 nM
AGGCAGCAAGGAUAUACAUAAUUCCUACAAGUCAGCAUAGGACAUGAGGAUCACCCAUGUAGAAGGUGCAAAGA | 24.1 nM | 46.3 nM |  | 
GGAAAGCAAGGAUAUACAAACAAACAAACAAACAAAAGGGAACAUGAGGAUCACCCAUGUAGAAGGUGCAAACA | 41.7 nM | 37.5 nM |  | 
AGCUGGUGACAGCAUCCAUCUUAACAUGAGGAUCACCCAUGUAGAAGGCUGUACGGUUACCGUACAGAGGAUAUACAUAGAUGG | 7.95 nM |  |  | 
UCCUCACAUGAGGAUCACCCAUGUCAGGAUAUCUGCGAGCAAUGGCCAAGGCCACUCAGGAGAAGGGACGUCAA | 16.3 nM | 22.3 nM |  | 
GUCAGCUCGUGAGGAUAUACAACACUGCUUCGGCAGUGUAUUAUGAUCACAUGAGGAUCACCCAUGUAGAAGGCACGAGCUGAU | 29.3 nM | 230 nM |  | 
AAAGUUGGUAGGCCCUUGGAACAUGAGGAUCACCCAUGUAAGGAGGAUAUGCCCGGUACCCGCUGGCAGAAGGCCUUAUAAGAA | 20.5 nM | 143 nM |  | 
GUCACGUAAGGAUAUCAUUAGUUGGACAUGAGGAUCACCCAUGUGAGACUAACUCCGGCGUGAGAAGGUGCGUUAA | 13.4 nM | 16.7 nM |  | 
AAUCAGCGGAACUUGACAUCCUUACAUGAGGAUCACCCAUGUCAGGAUAUAUGCUCUCGAGCUGCAUAGAAGGGACAUAGUGGG | 37.7 nM | 56 nM |  | 
AUAAACAUGAGGAUCACCCAUGUGAGAAGGCGCAUUACUAUAUUUAUACACUUUAAUACUAACAGCGAGGAUAUCACCUCAUAA | 15.8 nM | 24.7 nM |  | 

Sequence | apparent Kd [1] | apparent Kd [2] | apparent Kd [3] | apparent Kd [4]
GGCCCGCGCGUGAGGAUAUGCUGAUCCCAGGAUUAGCAGAAGGCACAUGAGGAUCACCCAUGUCCAACUUGUCU | 32.6 nM | 57 nM |  | 
AACAAGUCAGGAUAUCAUACUAAUCACUUGCUUUAAAUGUAUGAGAAGGGACAUGAGGAUCACCCAUGUAAAGA | 32.5 nM | 35.9 nM |  | 
AGUACUACAGGAUAUACGAGGGAGGUCCACGUGACCCUUUUACAUGAGGAUCACCCAUGUAGAAGGGUAGUACA | 23.3 nM | 26.8 nM |  | 
AAGCUGGUAGGAUAUACUAGGGCAACUAAUGCGCCGAUAGGACAUGAGGAUCACCCAUGUAGAAGGGCCAGAAA | 80.1 nM | 93.1 nM |  | 
UAAGAUUAUGUAGGAUAUGGUUAUCUAUGUCUAGUUACUAGACAUAGAUAACCAGAAGGACAUGAGGAUCACCCAUGUUGAAUG | 10.3 nM | 44.4 nM |  | 
AUAUAUAUUAGAGGAUAUGUGUUCAUGUUACAUGAGGAUCACCCAUGUUUAGGUUGAUUGAUCUUACAGAAGGCUAUACAAUGA | 97.2 nM | 78.5 nM |  | 
UACAGCGUAGAUAAUAAUGAAUACAUGAGGAUCACCCAUGUAUAGGAUAUGCAGUGGAAUACACUGCAGAAGGAUACAUCGCUG | 16.4 nM | 23 nM |  | 
UGAGCAUGAGGAUAUACUUGGCGACCGUGAGGUCGAGGUUUACAUGAGGAUCACCCAUGUAGAAGGCAUGUUCU | 18.7 nM | 52.6 nM |  | 
UUAUUAUAUGUAGGAUAUGUAUAUUAUUAUUGUGCAGAAGGACAUGAGGAUCACCCAUGUAUAUUAUUAUUAUAUAUUAUAUAU | 21.4 nM | 17.1 nM |  | 
GUAAACCUAGGAUAUACAUGAGGAUCACCCAUGUAAAGUUUCGUAAAAAGAUAAUCGAGUAGAAGGAGGUAGAU | 21.4 nM | 23.4 nM |  | 
AUGGUCAAGUGUGAGGAUAUCCAUGCUCCCACAUGAGGAUCACCCAUGUCUUAAAGGGCGUAAAGGGAGAAGGUACGAACGCCAC |  |  | 34.3 nM | 27.8 nM
UUAAAUCGAAACAUGAGGAUCACCCAUGUGUUGUAAUUAACAUAGGAUAUGUAAAUACUUUUUUAAUAGAAGGAUGAUAAUACU |  |  | 17 nM | 12.9 nM
GCUCGCGUCGGUUCGCUGGCCUGAGAGGAUAUCCACUGGCAUGUCGACAUGAGGAUCACCCAUGUGGAGAAGGCUCAGGAUAAA | 311 nM | 552 nM |  | 
GGUACUCAAAGAGUACGGAGUCGAACAUGAGGAUCACCCAUGUAGGAUAUGCUAAGCUUGAAGUUGCAGAAGGACAUGUGCAGC | 10.7 nM | 11.1 nM |  | 
AUGGUUGUCGUAGGAUAUGUAGGAUAUUCCUACAUGAGGAUCACCCAUGUUCGCAUGGAAGAAGGACAGAAGGACGAUAACCAC |  |  | 1310 nM | 8.46 nM
GCCUGUGAAGGAUAUACAUGAGGAUCACCCAUGUGGCGGGCAUACCCGCCGAGACCGUGUAGAAGGUCAUAGUA | 67.5 nM | 57.6 nM |  | 
GCGUAUUAGGUGUAGCUAGUCAUUCAAGAAGGGUGGAGAACAUGAGGAUCACCCAUGUAGUUUAUACAGGAUAUUGAUAUACGC |  |  | 489 nM | 101 nM
UAAUCUCAGAUAGGAUAUAUAGGAUAACUUAAGACCUAACAUGAGGAUCACCCAUGUGAUUAUUCGUAGAAGGAUCAUUGAACC |  |  | 206 nM | 217 nM

— the EternaBench riboswitch data
